According to ChEMBL document CHEMBL3286367, “Synthesis of new class of spirocarbocycle derivatives by multicomponent domino reaction and their evaluation for antimicrobial, anticancer activity and molecular docking studies” (2014):
In brackets after ≈: the same amount, converted by molar mass. Activity calls are given as the source filed them. The calls are words filed in the database; no cut-off is given here.

Legend:
[1] = system: Staphylococcus epidermidis; experiment: Antimicrobial activity against Staphylococcus epidermidis MTCC 3615 assessed as zone of inhibition at 1 mg/disc after 24 hrs incubation by disc diffusion assay; type: functional
Procedure, shortened: (§1)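 Inocula grown in Mueller Hinton broth for 24 h at 37 °C and swabbed onto Mueller Hinton agar. Discs carried 1 mg compound each and stood 30 min at room temperature before 24 h incubation at 37 °C. Solvent as negative control. Inhibition zones recorded in mm; experiment done twice.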

Staphylococcus aureus [2] = experiment: Antimicrobial activity against Staphylococcus aureus MTCC 96 assessed as zone of inhibition at 1 mg/disc after 24 hrs incubation by disc diffusion assay; type: functional; procedure, shortened: as §1
Staphylococcus aureus [3] = experiment: Antimicrobial activity against methicillin-resistant Staphylococcus aureus assessed as zone of inhibition at 1 mg/disc after 24 hrs incubation by disc diffusion assay; type: functional
Procedure, shortened: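 Inoculum grown in Mueller Hinton broth 24 h at 37°C, swabbed onto Mueller Hinton agar and dried 10 min. Discs loaded at 1 mg/disc, then 30 min at room temperature for diffusion. Plates incubated 24 h at 37°C. Solvent negative control; streptomycin positive control. Zone of inhibition read in mm; experiment done twice.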

Micrococcus luteus [4] = experiment: Antimicrobial activity against Micrococcus luteus MTCC 106 assessed as zone of inhibition at 1 mg/disc after 24 hrs incubation by disc diffusion assay; type: functional; procedure, shortened: as §1
Klebsiella aerogenes [5] = experiment: Antimicrobial activity against Enterobacter aerogenes MTCC 111 assessed as zone of inhibition at 1 mg/disc after 24 hrs incubation by disc diffusion assay; type: functional; procedure, shortened: as §1
Salmonella typhimurium [6] = experiment: Antimicrobial activity against Salmonella typhimurium MTCC 1251 assessed as zone of inhibition at 1 mg/disc after 24 hrs incubation by disc diffusion assay; type: functional, Salmonella enterica subsp. enterica serovar Typhimurium; procedure, shortened: as §1
Klebsiella pneumoniae [7] = experiment: Antimicrobial activity against Klebsiella pneumonia MTCC 109 assessed as zone of inhibition at 1 mg/disc after 24 hrs incubation by disc diffusion assay; type: functional; procedure, shortened: as §1
Proteus vulgaris [8] = experiment: Antimicrobial activity against Proteus vulgaris MTCC 1771 assessed as zone of inhibition at 1 mg/disc after 24 hrs incubation by disc diffusion assay; type: functional; procedure, shortened: as §1
Shigella flexneri [9] = experiment: Antimicrobial activity against Shigella flexneri MTCC 1457 assessed as zone of inhibition at 1 mg/disc after 24 hrs incubation by disc diffusion assay; type: functional; procedure, shortened: as §1
Candida albicans = experiment: Antifungal activity against Candida albicans MTCC 227 assessed as zone of inhibition at 1 mg/disc after 48 hrs incubation by disc diffusion assay; type: functional
Procedure, shortened: (§2)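 Disc diffusion on Mueller Hinton agar with swabbed cultures, 1 mg compound per disc. Discs stood 30 min at room temperature for diffusion, then plates incubated 48 h at 28 °C. Solvent as negative control. Yeast pre-grown in Sabouraud dextrose broth at 28 °C for 48-72 h; filamentous fungal spores came from SDA slants grown 10 days at 28 °C. Zone diameters in mm; run twice.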

Malassezia pachydermatis = experiment: Antifungal activity against Malassezia pachydermatis assessed as zone of inhibition at 1 mg/disc after 48 hrs incubation by disc diffusion assay; type: functional; procedure, shortened: as §2
[10] = system: Staphylococcus epidermidis; experiment: Antimicrobial activity against Staphylococcus epidermidis MTCC 3615 assessed as absence of visible growth after 48 to 72 hrs; type: functional
Staphylococcus aureus [11] = experiment: Antimicrobial activity against methicillin-resistant Staphylococcus aureus assessed as absence of visible growth after 48 to 72 hrs; type: functional
Procedure, shortened: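 Broth two-fold serial dilution in 96-well plates, 1000 to 7.81 µg/mL, compound dissolved in DMSO (2%). Inoculum grown in Mueller Hinton broth 24 h at 37°C. Streptomycin positive control. 5 µl of tested broth plated on MHA; MIC is the lowest concentration inhibiting visible growth on agar.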

Micrococcus luteus [12] = experiment: Antimicrobial activity against Micrococcus luteus MTCC 106 assessed as absence of visible growth after 48 to 72 hrs; type: functional
Klebsiella aerogenes [13] = experiment: Antimicrobial activity against Enterobacter aerogenes MTCC 111 assessed as absence of visible growth after 48 to 72 hrs; type: functional
Salmonella typhimurium [14] = experiment: Antimicrobial activity against Salmonella typhimurium MTCC 1251 assessed as absence of visible growth after 48 to 72 hrs; type: functional, Salmonella enterica subsp. enterica serovar Typhimurium; settings: Salmonella enterica
Proteus vulgaris [15] = experiment: Antimicrobial activity against Proteus vulgaris MTCC 1771 assessed as absence of visible growth after 48 to 72 hrs; type: functional
Shigella flexneri [16] = experiment: Antimicrobial activity against Shigella flexneri MTCC 1457 assessed as absence of visible growth after 24 hrs
Staphylococcus aureus [17] = experiment: Antimicrobial activity against Staphylococcus aureus MTCC 96 assessed as absence of visible growth after 24 hrs
Klebsiella pneumoniae [18] = experiment: Antimicrobial activity against Klebsiella pneumonia MTCC 109 assessed as absence of visible growth after 24 hrs
Staphylococcus aureus [19] = experiment: Antimicrobial activity against Staphylococcus aureus MTCC 96 assessed as absence of visible growth after 48 to 72 hrs; type: functional
Klebsiella pneumoniae [20] = experiment: Antimicrobial activity against Klebsiella pneumonia MTCC 109 assessed as absence of visible growth after 48 to 72 hrs; type: functional
A549 [21] = experiment: Anticancer activity against human A549 cells assessed as cell growth inhibition at 5 ug/ml by MTT assay; type: functional; settings: read-out: GI
Procedure, shortened: (§3)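 A549 cells kept in DMEM with 10% FBS, 2 mM L-glutamine, penicillin/streptomycin, pH 7.2. Seeded at 5000 cells/well in medium with compound at 5–50 µg/mL. Grown at 37 °C, 5% CO2. Medium then replaced by 1 mg/mL MTT for 4 h and formazan dissolved in DMSO. Absorbance read at 540 nm; three replicate experiments.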

A549 [22] = experiment: Anticancer activity against human A549 cells assessed as cell growth inhibition at 10 ug/ml by MTT assay; type: functional; settings: read-out: GI; procedure, shortened: as §3
A549 [23] = experiment: Anticancer activity against human A549 cells assessed as cell growth inhibition at 20 ug/ml by MTT assay; type: functional; settings: read-out: GI; procedure, shortened: as §3
A549 [24] = experiment: Anticancer activity against human A549 cells assessed as cell growth inhibition at 30 ug/ml by MTT assay; type: functional; settings: read-out: GI; procedure, shortened: as §3
A549 [25] = experiment: Anticancer activity against human A549 cells assessed as cell growth inhibition at 40 ug/ml by MTT assay; type: functional; settings: read-out: GI; procedure, shortened: as §3
A549 [26] = experiment: Anticancer activity against human A549 cells assessed as cell growth inhibition at 50 ug/ml by MTT assay; type: functional; settings: read-out: GI; procedure, shortened: as §3
Shigella flexneri [27] = experiment: Antimicrobial activity against Shigella flexneri MTCC 1457 assessed as absence of visible growth after 48 to 72 hrs; type: functional
[28] = system: Staphylococcus epidermidis; experiment: Antimicrobial activity against Staphylococcus epidermidis MTCC 3615 assessed as absence of visible growth after 24 hrs

Compound | inhibition zone (IZ) [1] [mm] | inhibition zone (IZ) (Micrococcus luteus [4]) [mm] | inhibition zone (IZ) (Klebsiella aerogenes [5]) [mm] | inhibition zone (IZ) (Salmonella typhimurium [6]) [mm] | inhibition zone (IZ) (Klebsiella pneumoniae [7]) [mm] | inhibition zone (IZ) (Proteus vulgaris [8]) [mm] | inhibition zone (IZ) (Shigella flexneri [9]) [mm] | inhibition zone (IZ) (Candida albicans) [mm] | inhibition zone (IZ) (Malassezia pachydermatis) [mm] | MIC [10] [µg/mL] | MIC (Micrococcus luteus [12]) [µg/mL] | MIC (Klebsiella aerogenes [13]) [µg/mL] | MIC (Salmonella typhimurium [14]) [µg/mL] | MIC (Proteus vulgaris [15]) [µg/mL] | MIC (Shigella flexneri [16]) [µg/mL] | inhibition zone (IZ) (Staphylococcus aureus [2]) [mm] | inhibition zone (IZ) (Staphylococcus aureus [3]) [mm] | MIC (Staphylococcus aureus [19]) [µg/mL] | MIC (Staphylococcus aureus [11]) [µg/mL] | MIC (Klebsiella pneumoniae [20]) [µg/mL] | other results
N#CC1=C(N)[C@]2(C(=O)Nc3ccccc32)[C@@H](c2ccc(Cl)cc2)[C@@H]2CCCC=C12 | 13 | 9 | 10 | 12 | 16 | 17 | 10 | 9 | 11 | 250 (≈ 622 µM) | 1000 (≈ 2490 µM) | 250 (≈ 622 µM) | 250 (≈ 622 µM) | 125 (≈ 311 µM) | 250 (≈ 622 µM) |  |  |  |  |  | inhibition (Staphylococcus aureus [2]): inactive; inhibition (Staphylococcus aureus [3]): inactive; inhibition (Staphylococcus aureus [11]): inactive; inhibition (Staphylococcus aureus [17]): inactive; MIC (Klebsiella pneumoniae [18]): 125 µg/mL (≈ 311 µM)
N#CC1=C(N)[C@]2(C(=O)Nc3ccccc32)[C@@H](c2cccs2)[C@@H]2CCCC=C12 | 19 | 15 | 17 | 15 | 16 | 23 | 25 | 10 | 12 | 125 (≈ 335 µM) | 250 (≈ 669 µM) | 125 (≈ 335 µM) | 250 (≈ 669 µM) | 62.5 (≈ 167 µM) | 62.5 (≈ 167 µM) | 13 | 21 | 250 (≈ 669 µM) | 62.5 (≈ 167 µM) | 125 (≈ 335 µM) | inhibition of growth at 5 µg/mL (A549 [21]): 25.7%; inhibition of growth at 10 µg/mL (A549 [22]): 45.8%; inhibition of growth at 20 µg/mL (A549 [23]): 62.4%; inhibition of growth at 30 µg/mL (A549 [24]): 67.8%; inhibition of growth at 40 µg/mL (A549 [25]): 75.9%; inhibition of growth at 50 µg/mL (A549 [26]): 83.9%
Cc1ccc([C@H]2[C@@H]3CCCC=C3C(C#N)=C(N)C23C(=O)c2ccccc2C3=O)cc1 (relative stereo) | 10 | 9 | 13 | 14 | 15 | 10 | 8 | 10 | 11 |  | 1000 (≈ 2540 µM) | 250 (≈ 634 µM) | 250 (≈ 634 µM) | 500 (≈ 1270 µM) |  | 10 | 11 | 250 (≈ 634 µM) | 250 (≈ 634 µM) | 250 (≈ 634 µM) | MIC (Shigella flexneri [27]): 1000 µg/mL (≈ 2540 µM); MIC [28]: 500 µg/mL (≈ 1270 µM)
Cc1ccc([C@H]2[C@@H]3CCC=C3C(C#N)=C(N)C23C(=O)c2ccccc2C3=O)cc1 (relative stereo) | 14 | 12 | 15 | 10 | 15 | 16 | 13 | 10 | 13 |  | 250 (≈ 657 µM) | 250 (≈ 657 µM) | 500 (≈ 1310 µM) | 125 (≈ 329 µM) |  | 17 | 12 | 125 (≈ 329 µM) | 250 (≈ 657 µM) | 250 (≈ 657 µM) | MIC (Shigella flexneri [27]): 250 µg/mL (≈ 657 µM); MIC [28]: 250 µg/mL (≈ 657 µM)
